High-throughput results: PubChem BioAssay, several laboratories
PREPL inhibitor: human PREPL enzyme inhibition | recombinant PREPL, fluorescence polarization activity-based probe | inhibition, % at 5.96 µM | hit rate 0.68% among 320,000 | AID 2751; in the data active = inhibition above about 43%;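 also: 0% = enzyme with DMSO and 100% = wells lacking enzyme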
UCH37 inh: inhibitors of human deubiquitinating enzyme UCH37. hit rate 0.33% among 330,000. purified proteasome/UCH37, Ub-AMC cleavage fluorescence. AID 588478. Q9Y5K5. inhibition, % (test concentration not listed);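 active = mean inhibition over replicate wells above about 20%, limit read from the data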;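 also: 0% = compound-free wells with enzyme and 100% = wells lacking proteasome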
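Material: Human UCH37 enzyme supplied as purified proteasome complex | Schedule: 30 min preincubation with enzyme, 25 min cleavage at room temperature | Detection: AMC fluorescence 355/460 nm | Measure: % inhibition of Ub-AMC cleavage fluorescence | Controls: Wells without proteasome as full block, compound-free enzyme plus substrate as uninhibited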
UBC13 inh: blocks human UBC13 polyubiquitin chain formation; P61088; TR-FRET; inhibition, % at 20 µM; hit rate 0.47% among 330,000; AID 485273; in the data active = inhibition above about 45%, passing the limit was not always enough; inconclusive = no clear call, values can overlap the other calls
Target sequence (P61088 whole entry, looked up): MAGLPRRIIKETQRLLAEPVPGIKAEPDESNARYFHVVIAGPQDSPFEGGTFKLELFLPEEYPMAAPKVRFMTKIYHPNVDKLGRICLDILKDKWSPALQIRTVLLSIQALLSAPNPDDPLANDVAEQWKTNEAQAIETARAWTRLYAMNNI
Apaf-1 inh: blocks human Apaf-1 apoptosome activity | AID 489030 | hit rate 0.71% among 330,000 | inhibition, % at 20 µM | reconstituted apoptosome caspase-3 activity, DEVD-Rh110 fluorescence; active = inhibition of at least 40% at 20 µM;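 also: plate controls were DMSO wells for no effect and DEVD-CHO caspase inhibitor wells for full effect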
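Material: reconstituted apoptosome with Apaf-1, cytochrome c, caspase-9, procaspase-3, dATP / Buffer or medium: pH 7.5 Hepes buffer with CHAPS, BSA, DTT / Also added: cytochrome c with DEVD-Rh110 / Schedule: compound with Apaf-1, dATP, procaspase-3 30 min, then 50 min reaction, room temperature / Technique: rhodamine 110 fluorescence at Ex 480/Em 540 nm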
Casp3 counter: counter-screen for UBC13 inhibitors: human caspase-3 inhibition. shares compounds with UBC13 inh. Recombinant caspase-3, Caspase-Glo 3/7 luminescence, 60 min. inhibition, % at 20 µM. hit rate 4% among 1,400;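 active = mean inhibition across replicates above about 26%, limit read from the data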;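 also: plate controls were DMSO with caspase-3 for no effect and DMSO wells lacking enzyme for full effect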
Target sequence (P42574 whole entry, looked up): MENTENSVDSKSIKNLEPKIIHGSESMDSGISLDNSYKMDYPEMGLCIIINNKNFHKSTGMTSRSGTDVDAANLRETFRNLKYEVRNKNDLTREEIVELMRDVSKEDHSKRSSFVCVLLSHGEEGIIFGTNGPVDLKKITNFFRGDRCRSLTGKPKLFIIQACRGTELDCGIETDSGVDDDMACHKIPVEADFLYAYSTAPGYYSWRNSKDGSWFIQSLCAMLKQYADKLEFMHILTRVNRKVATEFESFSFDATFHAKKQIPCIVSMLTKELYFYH
UBC13 confirm: confirmation of human UBC13 polyubiquitin inhibitors; shares compounds with UBC13 inh; UBC13 polyubiquitination, TR-FRET, biochemical; inhibition, % at 10 µM; hit rate 68% among 1,400; in the data active = inhibition above about 45%; inconclusive = no clear call, values can overlap the other calls
Apaf-1 inh conf2: Apaf-1 inhibition, single-dose confirmed; shares compounds with Apaf-1 inh; reconstituted apoptosome, caspase-3 DEVD-Rh110 fluorescence; inhibition, % at 20 µM; hit rate 25% among 1,800;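 active = mean inhibition of at least 40% at 20 µM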;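 also: plate controls were DMSO wells for no effect and DEVD-CHO caspase inhibitor control wells for full effect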
Rh110 quench: Rh110 signal interference in Apaf-1 inhibitor counter-screen; shares compounds with Apaf-1 inh; Rh110 fluorescence interference, quenched caspase reaction; activation (fluorescence interference), % at 20 µM; 1,800 tested, under 10 active; AID 504615;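 active = signal rise of 40% or more at 20 µM, treated as a fluorescence artifact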
An asterisk follows results filed as active; ? = inconclusive; nt = not tested or not shown. Shown are actives, neighbours in structure and some others; about 1.5% of the full set was active somewhere.

SMILES	PREPL inhibitor	UCH37 inh	UBC13 inh	Apaf-1 inh	Casp3 counter	UBC13 confirm	others
COc1ccc(-c2cc3c(=O)n(CC(=O)NCCCN4CCC(N5CCCCC5)CC4)nc(C)n3n2)cc1	2.4	nt	71.1*	35.2	-0.9	34.0
CCC1SC(=NN=Cc2ccco2)N(Cc2ccccc2)C1=O (stereo not drawn)	nt	4.5	nt	nt	nt	nt
CCOc1ccc(NS(=O)(=O)c2cc(C(=O)NCCCN3CCOCC3)ccc2C)cc1	14.4	3.3	73.6*	65.5*	-2.2	94.1*	Apaf-1 inh conf2=34.2;Rh110 quench=6.7
COc1cccc(C=NNC(=O)CSc2nnc(C)n2-c2ccccc2)c1OC	nt	2.1	nt	nt	nt	nt
CN1C(=O)c2cccc3c(S(N)(=O)=O)ccc1c23	-4.2	-219.0	0.0	-13.5	nt	nt
Cc1ccc(Nc2ncnc3sc(C)c(C)c23)cc1	16.7	0.7	-6.6	8.4	nt	nt
CC(=O)Nc1ccc(S(=O)(=O)NCc2ccc3c(c2)cc(C)n3C)cc1	19.6	5.2	18.6	51.2*	nt	nt	Apaf-1 inh conf2=3.8;Rh110 quench=2.5
COC(=O)C1=C(C)N(Cc2ccccc2)C(=NCc2ccc3c(c2)OCO3)N[C@H]1c1ccccc1	-10.1	1.5	38.7	44.5*	nt	nt	Apaf-1 inh conf2=18.9;Rh110 quench=21.8
O=C(CC1Nc2ccccc2NC1=O)Nc1cc(Cl)cc(Cl)c1 (stereo not drawn)	0.3	-45.7	1.0	24.2	nt	nt
Cn1c(SCC(=O)NCc2ccccc2)ncc(C(=O)Nc2ccccc2)c1=O	6.6	-20.1	63.4*	6.4	95.5*	61.6*
C[C@H](CO)N1C[C@H](C)[C@@H](CN(C)C(=O)NC2CCCCC2)Oc2c(NC(=O)CCC(F)(F)F)cccc2C1=O	11.4	2.0	-6.2	-9.1	nt	nt
Fc1ccccc1C=NNc1nc(N2CCCCC2)nc(N2CCCCC2)n1	nt	7.8	nt	nt	nt	nt
COc1ccc(C=NNS(=O)(=O)c2ccccc2)cc1OC(=O)c1ccc(C)cc1	nt	1.9	nt	nt	nt	nt
COc1ccc(NS(=O)(=O)c2cccc(C(=O)N3CCCCCCC3)c2)cc1	1.5	1.9	25.6	45.2*	nt	nt	Apaf-1 inh conf2=38.8;Rh110 quench=17.4
O=C(OCc1cccc([N+](=O)[O-])c1)c1cccnc1Cl	8.4	5.5	49.8*	1.3	30.7*	66.7*
Cc1ccc(NC(=O)CC2S/C(=N/N=C\C=C\c3ccccc3)NC2=O)cc1Cl (stereo not drawn)	nt	6.1	nt	nt	nt	nt
CCCCN(C)CCNC(=O)c1cc2c(-c3cccc(OC)c3)nn(C)c2s1	-34.4	-81.3	45.6*	10.6	1.4	45.0
Oc1ccc(C=NNc2cc(N3CCOCC3)nc(N3CCOCC3)n2)cc1	nt	9.7	nt	nt	nt	nt
CC(CC(=O)Nc1cccc2c1CCCC2)=NNC(=O)c1ccccc1N	nt	-190.2	nt	nt	nt	nt
COc1ccccc1NC(=O)Nc1nc(C(C)(C)C)cs1	-0.8	4.6	53.2*	13.6	-2.1	54.8*
N#Cc1sc2nc(-c3cccs3)cc(-c3ccc(F)cc3)c2c1N	14.0	-32.2	58.6*	16.1	-2.0	34.4
NNC(=O)c1ccc(CN2C(=O)c3cccc4cccc2c34)cc1	-4.6	-22.6	95.5*	17.7	2.4	107.9*
CCc1c(C)nc2ccc(Br)cc2c1Cl	4.9	6.0	17.6	-10.4	nt	nt
Cc1cc(C)c(O)c(CN(C)Cc2cc(Cl)cc(Cl)c2O)c1	nt	0.1	nt	nt	nt	nt
Brc1cc(C=Nn2cnnc2)oc1Br	nt	8.4	nt	nt	nt	nt
C[C@@H]1CN([C@@H](C)CO)C(=O)c2cc(NC(=O)Nc3ccc(F)cc3)ccc2O[C@@H]1CN(C)Cc1ccc(Oc2ccccc2)cc1	34.3	2.8	21.2	41.8*	nt	nt	Apaf-1 inh conf2=11.1;Rh110 quench=10.3
